According to ChEMBL document CHEMBL5154639, “Anti-schistosomal activities of quinoxaline-containing compounds: From hit identification to lead optimisation” (Eur J Med Chem, 2021):
Active and inactive are the calls of the source.

Experiments:
[1] = system: Schistosoma mansoni; assay: Antischistosomal activity against adult stage of Schistosoma mansoni assessed as cessation of worm motility at 6.25 to 12.5 uM measured after 72 hrs; format: functional, organism-based; settings: dose 6.25-12.5 µM
In short: (§1)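 7-week adult worm pairs, 1–3 pairs per well in duplicate, in DMEM with 10% FCS, L-glutamine and antibiotics, incubated 72 h at 37°C, 5% CO2. Concentrations were 0.78–50 µM in 0.5% DMSO, with some titrations at 0.0095–10 or 0.0095–5 µM. Controls were 0.5% DMSO and praziquantel 10 µM. Motility was measured by digital image analysis, and eggs were collected, formalin-fixed and counted.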

[2] = system: Schistosoma haematobium; assay: Antischistosomal activity against Schistosoma haematobium assessed as inhibition of parasite movement at 100 nM measured after 24 to 72 hrs by microscopic method; format: functional, organism-based; settings: time 24-72 hrs
In short: (§2)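 Adult males (Egyptian isolate for S. haematobium, hamster-derived; Philippine isolate for S. japonicum, mouse-derived), about 5 per well in Basch 169 medium with antibiotics and 4% FBS, acclimated overnight at 37°C, 5% CO2. Compound added at 100 nM final in DMSO. Shape, density and motility scored by microscope with constrained descriptors at 5, 24, 48 and 72 h. Triplicate, sometimes duplicate.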

[3] = system: Schistosoma japonicum; assay: Antischistosomal activity against adult stage of Schistosoma japonicum assessed as inhibition of parasite motility at 100 nM measured after 48 hrs by microscopic method; format: functional, organism-based; in short: as §2
[4] = system: Schistosoma mansoni; assay: Antischistosomal activity against Schistosoma mansoni Puerto-Rican schistosomula assessed as inhibition of parasite motility at 50 uM measured after 72 hrs; format: functional, organism-based
In short: (§3)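 Mechanically transformed schistosomula, 120 per well, incubated with compound at 37°C, 5% CO2 for 72 h, at single concentrations (10, 50 µM) or two-fold titrations (0.313–10 µM). Controls were auranofin 10 µM and 0.625% DMSO. Motility and phenotype were scored by automated high-content imaging, and EC50 was taken from two or three replicate titrations.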

[5] = system: Schistosoma mansoni; assay: Antischistosomal activity against adult stage of Schistosoma mansoni assessed as cessation of worm motility at 0.0095 to 10 uM measured after 72 hrs; format: functional, organism-based; settings: dose 0.0095-10 µM; in short: as §1
[6] = Genotoxicity against human TK6 cells assessed as […] in micronuclei formation at 0.5 to 2 uM measured after 24 hrs; format: toxicity, cell-based; settings: tk6, 24 h, dose 0.5-2 µM
In short: (§4)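 TK6 cells, about 2×10^5/ml in RPMI with 10% horse serum, treated 24 h without recovery at 0.5, 2 and 4 µM. Controls were 1% DMSO, MMS 45.4 µM and carbendazim 8.4 µM. Cells were fixed, permeabilized and stained for γH2AX, p53 and DRAQ5, then imaged by flow cytometry. Micronuclei were scored by neural network as %MNi in mononucleated cells. Biomarkers were expressed as fold change, with 1.5-fold as cut-off. Three experiments.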

[7] = system: TK6; assay: Induction of cell cycle arrest in human TK6 cells assessed as accumulation of cells at G2/M phase at 2 to 4 uM; format: toxicity, cell-based; settings: tk6, 4 µM, dose 2-4 µM
[8] = Genotoxicity against human TK6 cells assessed as induction of DNA damage by measuring gammaH2AX level at 0.5 to 4 uM measured after 24 hrs; format: toxicity, cell-based; settings: tk6, 24 h, dose 0.5-4 µM; in short: as §4
[9] = Genotoxicity against human TK6 cells assessed as induction of DNA damage by measuring nuclear p53 content at 0.5 to 4 uM measured after 24 hrs; format: toxicity, cell-based; settings: tk6, 24 h, dose 0.5-4 µM; in short: as §4
[10] = system: Schistosoma mansoni; assay: Antischistosomal activity against juvenile stage of Schistosoma mansoni assessed as parasite death at 1.25 to 10 uM measured after 72 hrs by PI staining based analysis; format: functional, organism-based; settings: dose 1.25-10 µM
In short: (§5)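 Juvenile worms, 20–25 per well, exposed to 10–0.156 µM for 72 h at 37°C, 5% CO2. Controls were 1.25% DMSO, and PZQ and AUR at 15 µM. Motility and phenotype were scored on an adapted WHO-TDR 0–4 scale. Viability was measured by 15 min staining with 2 µg/ml propidium iodide, imaged, and reported as the percentage of PI-positive worms per well.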

[11] = system: Schistosoma mansoni; assay: Antischistosomal activity against adult stage of Schistosoma mansoni assessed as inhibition of oviposition at 0.0095 to 10 uM measured after 72 hrs; format: functional, organism-based; settings: dose 0.0095-10 µM; in short: as §1
[12] = system: Schistosoma mansoni; assay: Antischistosomal activity against Schistosoma mansoni assessed as parasite death at 10 to 50 uM measured after 48 hrs; format: functional, organism-based; settings: dose 10-50 µM
In short: (§6)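 Miracidia hatched from eggs by light exposure in artificial river water, then washed in CBSS. Set up in CBSS with compound, usually 0.5, 2, 5, 10 and 50 µM, in duplicate, with 1% DMSO as negative control. After 48 h at 26°C, dead, fully transformed and partially transformed larvae were counted.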

[13] = system: Schistosoma mansoni; assay: Antischistosomal activity against Schistosoma mansoni assessed as inhibition of miracidial to sporocyst transformation measured after 48 hrs; format: functional, organism-based; settings: dose 0.5-5 µM, DDE = dose-dependent effect; in short: as §6
[14] = system: Schistosoma mansoni; assay: Antischistosomal activity against juvenile stage of Schistosoma mansoni assessed as increased granularity with reduced movement at 0.156 uM measured after 72 hrs by PI staining based analysis; format: functional, organism-based; in short: as §5
[15] = Genotoxicity against human TK6 cells assessed as […] in micronuclei formation at 4 uM measured after 24 hrs; format: toxicity, cell-based; settings: tk6, 24 h; in short: as §4
[16] = system: TK6; assay: Cytotoxicity against human TK6 cells assessed as increase in mitotic arrest at 4 uM measured after 24 hrs; format: toxicity, cell-based; settings: tk6, 24 h
[17] = Drug uptake in cytoplasm of human TK6 cells by fluorescence based analysis; format: ADME, subcellular
In short: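 Compound autofluorescence was recorded alongside γH2AX and p53 during imaging flow cytometry of TK6 cells treated for 24 h at 0.5–4 µM and fixed with lysis solution.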

[18] = system: Schistosoma mansoni; assay: Antischistosomal activity against adult stage of Schistosoma mansoni assessed as inhibition of oviposition at 0.0024 to 10 uM measured after 72 hrs; format: functional, organism-based; settings: dose 0.0095-10 µM, in the assay text read “0.0095 to 10 uM” for “0.0024 to 10 uM”; in short: as §1
[19] = system: Schistosoma japonicum; assay: Antischistosomal activity against adult stage of Schistosoma japonicum assessed as inhibition of parasite motility at 100 nM measured after 24 to 72 hrs by microscopic method; format: functional, organism-based; settings: time 24-72 hrs; in short: as §2
[20] = system: Schistosoma japonicum; assay: Antischistosomal activity against adult stage of Schistosoma japonicum assessed as parasite death at 100 nM measured after 72 hrs by microscopic method; format: functional, organism-based; in short: as §2
[21] = system: Schistosoma mansoni; assay: Antischistosomal activity against adult stage of Schistosoma mansoni assessed as cessation of worm motility at 3.15 uM measured after 72 hrs; format: functional; in short: as §1
[22] = system: Schistosoma mansoni; assay: Antischistosomal activity against Schistosoma mansoni Puerto-Rican schistosomula assessed as inhibition of parasite motility measured after 72 hrs; format: functional, organism-based; in short: as §3
[23] = system: Schistosoma mansoni; assay: Antischistosomal activity against Schistosoma mansoni Puerto-Rican schistosomula assessed as phenotypic changes measured after 72 hrs; format: functional, organism-based; in short: as §3
[24] = system: Schistosoma mansoni; assay: Antischistosomal activity against adult stage of Schistosoma mansoni assessed as inhibition of parasite motility measured after 72 hrs; format: functional, organism-based; in short: as §1
[25] = Cytotoxicity against human HepG2 cells assessed as reduction in cell viability incubated for 24 hrs by MTT assay; format: toxicity, cell-based
In short: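 HepG2 seeded at 2×10^4 cells/well, then after 24 h exposed to 1–200 µM (seven concentrations) for 24 h at 37°C. Controls were 1.25% DMSO and 1% Triton X-100. MTT absorbance was read at 570 nm. Triplicates in three experiments; CC50 by non-linear regression of normalized log-dose curves.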

[26] = Cytotoxicity against human HepG2 cells assessed as reduction in cell viability incubated for 72 hrs by MTT assay; format: toxicity, cell-based
[27] = Selectivity index, ratio of CC50 for human HepG2 cells measured after 72 hrs to EC50 for antischistosomal activity against Schistosoma mansoni Puerto-Rican schistosomula measured after 72 hrs; format: toxicity; settings: read-out: Ratio CC50/EC50
[28] = Selectivity index, ratio of CC50 for human HepG2 cells measured after 72 hrs to EC50 for antischistosomal activity against adult stage of Schistosoma mansoni measured after 72 hrs; format: toxicity; settings: read-out: Ratio CC50/EC50
[29] = system: Schistosoma mansoni; assay: Antischistosomal activity against adult stage of Schistosoma mansoni assessed as inhibition of in vitro laid eggs production at 12.5 uM measured after 72 hrs; format: functional, organism-based; in short: as §1
[30] = system: Schistosoma mansoni; assay: Antischistosomal activity against adult stage of Schistosoma mansoni assessed as absence of body/gut movement, plate detachment and severe damage to the tegument at 25 to 50 uM measured after 72 hrs; format: functional, organism-based; settings: dose 25-50 µM; in short: as §1

With `Cc1cccc(Nc2nc3ccc([N+](=O)[O-])cc3nc2Nc2cccc(C)c2)c1` the Activity [1] was “Active”.

With `O=[N+]([O-])c1ccc2nc(Nc3cccc(C(F)(F)F)c3)c(Nc3cccc(C(F)(F)F)c3)nc2c1` the Activity [2] was “Active” and the Activity [3] was “Active”.

For `Clc1ccc(Nc2nc3ccc(N4CCCC4)cc3nc2Nc2ccc(Cl)c(Cl)c2)cc1Cl`, the Activity [4] was “Active”.

In the case of `O=[N+]([O-])c1ccc2nc(Nc3ccc(Cl)c(Cl)c3)c(Nc3ccc(Cl)c(Cl)c3)nc2c1`, the Activity [1] is reported as “Active”, the Activity [5] is reported as “Active” and the Activity [6] is reported as “Non-Toxic”. For the same molecule, the Activity [7] was “Toxic”, the Activity [8] was “Non-Toxic” and the Activity [9] was “Non-Toxic”. For the same molecule, the Activity [10] was “Active”, the Activity [11] was “Active” and the Activity [12] was “Active”. The Activity [13] was “Dde”, the Activity [14] was “Active” and the Activity [15] was “Toxic”. The Activity [16] was “Toxic”, the Drug uptake [17] was “Active” and the Activity [18] was “Active”. For the same molecule, the Activity [3] was “Active”.

With `O=[N+]([O-])c1ccc2nc(Nc3ccc(C(F)(F)F)cc3)c(Nc3ccc(C(F)(F)F)cc3)nc2c1` the Activity [19] was “Active”, the Activity [2] was “Active” and the Activity [20] was “Active”.

In the case of `Cc1ccc(Nc2nc3ccccc3nc2Nc2ccc(C)c(C)c2)cc1C`, the Activity [1] is reported as “Active”.

In the case of `FC(F)(F)c1cccc(Nc2nc3ccccc3nc2Nc2cccc(C(F)(F)F)c2)c1`, the Activity [1] is reported as “Active” and the Activity [21] is reported as 100%.

In the case of `O=[N+]([O-])c1ccc2nc(Nc3ccc(Cl)cc3)c(Nc3ccc(Cl)cc3)nc2c1`, the Activity [3] is reported as “Active”.

In the case of `O=[N+]([O-])c1ccc2nc(Nc3cc(F)cc(C(F)(F)F)c3)c(Nc3cc(F)cc(C(F)(F)F)c3)nc2c1`, the Activity [18] is reported as “Active”.

For `O=[N+]([O-])c1ccc2nc(Nc3ccccc3)c(Nc3ccccc3)nc2c1`, the Activity [1] was “Active” and the Activity [21] was 100%.

In the case of `O=[N+]([O-])c1ccc2nc(Nc3cc(C(F)(F)F)ccc3F)c(Nc3cc(C(F)(F)F)ccc3F)nc2c1`, the Activity [19] is reported as “Active”, the Activity [2] is reported as “Active” and the Activity [18] is reported as “Active”. For the same molecule, the Activity [20] was “Active”.

In the case of `O=[N+]([O-])c1ccc2nc(Nc3cccc(Cl)c3)c(Nc3cccc(Cl)c3)nc2c1`, the Activity [3] is reported as “Active”.

For `Brc1ccc(Nc2nc3ccccc3nc2Nc2ccc(Br)cc2)cc1`, the EC50 [22] was 1.21 µM, the EC50 [23] was 3.67 µM and the EC50 [24] was 0.162 µM. It also gave a CC50 at 24 h [25] of 7.12 µM, a CC50 at 72 h [26] of 4.64 µM and a selectivity ratio at 72 h [27] of 1.9. It also gave a selectivity ratio at 72 h [28] of 28.6.

In the case of `COC(=O)c1ccc(Nc2nc3ccc([N+](=O)[O-])cc3nc2Nc2ccc(C(=O)OC)cc2)cc1`, the Activity [1] is reported as “Active”.

In the case of `c1ccc(/N=c2\sc3ccccc3s\c2=N\c2ccccc2)cc1`, the Activity [29] is reported as “Active” and the Activity [30] is reported as “Active”.

With `O=C(C1CCCCC1)N1CC(=O)N2CCc3ccccc3C2C1` (stereo not drawn) the Activity [5] was “Active”, the Activity [11] was “Active” and the Activity [18] was “Active”.
